# Legend:
# [1] = target: human neutrophil peptide 1 (human); assay: SPR
# Apoe−/− HNP1tg/tg mice [2] = assay: Plasma lipids and FPLC lipoprotein fractions, HNP1-transgenic mice; assay type: in vivo, mouse; details: transgenic HNP1 expression
# Procedure, shortened: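 Female Apoe−/− HNP1tg/tg mice and Apoe−/− littermates were fed high-fat diet (21% fat, 0.15% cholesterol) for 4 weeks. Plasma was stored at −80 °C and triglycerides were measured enzymatically with a kit. For lipoprotein profiles, plasma from 10 animals per group was pooled (0.25 ml) and FPLC gel-filtered on two Superose 6 columns in series.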
# Apoe−/− HNP1tg/tg mice [3] = assay: Blood cell counts by flow cytometry, HNP1-transgenic mice; assay type: in vivo, mouse; details: transgenic HNP1 expression, vs Apoe−/−, high-fat diet 4 weeks, n = 10
# Procedure, shortened: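 Female Apoe−/− HNP1tg/tg mice and Apoe−/− littermates (C57Bl/6 background, ≥10 backcross generations) fed high-fat diet (21% fat, 0.15% cholesterol) for 4 weeks. Blood red cells were lysed (150 mM NH4Cl, 10 mM KHCO3, 0.1 mM diNaEDTA, pH 7.4) and HBSS-washed. Cells were stained for CD115, CD11b, CD45 and Gr1 and analysed by flow cytometry; absolute counts came from counting beads.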
# [4] = system: plasma lipoprotein fractions (VLDL, LDL, HDL); assay: Dot blot of lipoprotein fractions of HNP1-treated mice; assay type: binding, mouse; details: HNP1 10 μg i.v., plasma after 24 h
# Procedure, shortened: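 Apoe−/− mice on high-fat diet received 10 μg i.v.; plasma collected after 24 h, pooled (10 animals per group, 0.25 ml) and fractionated by FPLC gel filtration on two Superose 6 columns in series. Fractions spotted on nitrocellulose, blocked in 1% milk/PBS (0.5–1.0 h, RT), probed overnight at 4 °C with anti-HNP1, ApoA, ApoB or ApoC3 (1:5000), HRP secondary 1:5000 (1 h, RT), ECL chemiluminescence.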
# mice expressing HNP1 = details: ref Abu-Fanne et al., 2016, cited from earlier work
# [5] = system: hepatocytes of C57BL/6 wild-type mice; assay: Liver perfusion, Dil-LDL uptake in hepatocytes, wild-type mice; assay type: in vivo, mouse; details: Dil-LDL 50 μg/ml with HNP1 10 μg/ml, 20 min, 2 ml/min, normocholesterolemic WT mice, flow cytometry, n = 3 per group
# Procedure, shortened: (§1)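 Anaesthetised mice underwent laparotomy with double-ligated vena cava. Portal vein cannulated; liver perfused 20 min at 2 ml/min with DiI-labelled human LDL (50 μg/ml) preincubated with 10 μg/ml peptide in PBS, or PBS alone. Liver minced, filtered (100 μm), spun 500 g 5 min, then 36% Percoll-HBSS 800 g 20 min. Top-phase hepatocytes analysed by flow cytometry as fold over background fluorescence; n = 3 per group, Mann-Whitney test.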
# Lp(a) = details: ref Bdeir et al., 1999; cited from earlier work
# liver of Ldlr−/− mice = assay: Liver perfusion, Dil-LDL uptake, Ldlr−/− mice; assay type: in vivo, mouse; details: Dil-LDL 50 μg/ml with HNP1 10 μg/ml, 20 min, 2 ml/min, n = 3 per group
# Procedure, shortened: as §1
# [6] = Plasma HNP1 levels in HNP1-transgenic mice, dot blot; assay type: in vivo, mouse; details: Apoe−/− HNP1tg/tg mice, high-fat diet 4 weeks, dot blot against recombinant HNP1
# Procedure, shortened: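 Plasma from female HNP1-transgenic Apoe−/− mice after 4 weeks high-fat diet was spotted onto nitrocellulose and blocked in 1% non-fat milk/PBS (0.5–1.0 h, RT). Blots were probed overnight at 4 °C with anti-HNP1 (1:5000), washed in PBS/0.05% Tween 20, then given HRP secondary (1:5000, 1 h, RT) and 3 × 15 min washes. ECL chemiluminescence was the read-out.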
# Apoe−/− mice = assay: Plasma lipids after repeated HNP1 treatment; assay type: in vivo, mouse; details: 10 μg every other day i.v., 4 weeks, n = 8–11 per group
# Procedure, shortened: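 Female Apoe−/− mice on high-fat diet (21% fat, 0.15% cholesterol) for 8 weeks received peptide (10 μg i.v., every other day) or PBS i.v. over the last 4 weeks. Plasma triglycerides were measured enzymatically with a kit. Blood leukocytes were counted by flow cytometry after red cell lysis, using CD115/CD11b/CD45/Gr1 staining and counting beads. n = 8–11 per group; one-way ANOVA with Bonferroni test.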
# HepG2 cells = assay: Lipid; assay type: cell-based, human
# Procedure, shortened: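 HepG2 cells were grown in DMEM with 10% heat-inactivated FCS at 37 °C, 5% CO2. Human LDL (50 μg/ml) was pre-incubated 30 min at 37 °C with peptide (1 μg/ml) or PBS vehicle. Cells were then exposed to LDL for 2 h. Oil Red O staining followed, and the eluted dye gave relative lipid content.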
# [7] = system: Apoe−/− HNP1tg/tg mice on high-fat diet; assay: Atherosclerotic lesions in aortic root, HNP1-transgenic Apoe−/− mice; assay type: in vivo, mouse; details: transgenic HNP1 expression, high-fat diet 4 weeks, Ly6G staining, n=10
# Procedure, shortened: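 Female Apoe−/− HNP1tg/tg mice (C57Bl/6 background, backcrossed ≥10 generations) fed high-fat diet (21% fat, 0.15% cholesterol) for 4 weeks. Frozen aortic root sections stained with anti-Ly6G (1A8, 1:100), then secondary antibody 30 min at room temperature, with DAPI nuclear counterstain. Images analysed by fluorescence microscopy.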
# [8] = system: plasma cholesterol / lipoproteins of hypercholesterolemic mice; assay: Precipitation of lipid-bound HNP1 from plasma with anti-HNP1 magnetic beads; assay type: binding, mouse; details: dot blot of precipitate
# Procedure, shortened: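 Anti-HNP monoclonal antibody (100 μg) coupled overnight at room temperature to 3.3 × 108 magnetic beads in 1 M ammonium sulfate. Washed beads, at 2 × 109 beads/ml, added to 50 μl plasma from hypercholesterolemic mice incubated with the peptide, then rotated overnight at room temperature. Beads removed; precipitated samples spotted on nitrocellulose and probed by chemiluminescent dot blot with apolipoprotein antibodies.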
Kd [1],Substance,"HDL-cholesterol (Apoe−/− HNP1tg/tg mice [2]; FPLC, pooled plasma of 10 animals per group)","Plasma triglyceride levels (Apoe−/− HNP1tg/tg mice [2]; high-fat diet 4 weeks, n=10)",Blood counts of leukocyte subpopulations (Apoe−/− HNP1tg/tg mice [3]),"Detection of HNP1 in lipoprotein fractions ([4]; FPLC fractions, dot blot)","Apolipoproteins in HNP1-positive fractions ([4]; antibodies to ApoA1, ApoB, ApoC3)",Total cholesterol and LDL plasma levels in mice expressing HNP1 (mice expressing HNP1; normocholesterolemic),Lipid deposits in mice with transgenic HNP1 expression (mice expressing HNP1; prolonged periods of high fat diet feeding),LDL uptake in hepatocytes (portal vein perfusion) [5],Interaction with Lp(a) (Lp(a)),"LDL uptake in the liver (portal vein perfusion), Ldlr−/− (liver of Ldlr−/− mice)",Plasma HNP1 levels [6],"Plasma cholesterol levels after repeated treatment (Apoe−/− mice; vs baseline, PBS not different from baseline)",Plasma triglyceride levels and blood leukocyte counts after repeated treatment (Apoe−/− mice),"HNP1-assisted LDL clearance after LDLR silencing (HepG2 cells; Ldlr siRNA 100 nM, 24 h, HepG2)","LDL uptake by HepG2 (HepG2 cells; human LDL 50 μg/ml, HNP1 1 μg/ml, 2 h, Oil Red O elution)",Number of lesional neutrophils [7],Apolipoproteins in anti-HNP1 precipitate [8]
2.45 nM,human ApoB (from UniProt P04114 28-4563) (natural protein),,,,,,,,,,,,,,,,,
,human neutrophil peptide 1 [HNP1],HDL-cholesterol remained unaffected,triglyceride levels remained unaffected,comparable between the groups,only detected in VLDL and LDL fractions but not in HDL fractions,ApoB and ApoC3 were detected but not ApoA1,total cholesterol levels as well as LDL plasma levels were reduced in mice expressing HNP1,facilitated the development of very small lipid deposits,vast increase of LDL uptake in hepatocytes,shown to interact with Lp(a),failed to stimulate LDL uptake in the liver,0.5 to 1 µg/mL,lowered plasma cholesterol levels below baseline levels,not affected by HNP1 treatment,silencing of LDLR abrogated HNP1-assisted LDL clearance,strongly enhanced LDL uptake,The number of lesional neutrophils was not affected,precipitate stained positive for ApoB and ApoC3
0.0358 nM,human ApoC3 (from UniProt P02656 21-99) (natural protein),,,,,,,,,,,,,,,,,
